One block for each molecule: values may come before it.
What was measured:
LAD2 [1] = experiment: Inhibition of human LAD2 cells degranulation at 1 uM preincubated for 30 mins before streptavidin stimulation measured after 30 mins by measuring beta-hexosaminidase activity; format: functional
Summary of the method: (§1)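 LAD2 mast cells sensitized overnight at 37 °C, 5% CO2 with 100 ng/ml biotin-IgE in StemPro-34 growth medium with 2 mM glutamine and 100 ng/ml SCF. They were washed into release buffer, plated at 10,000 cells/well, given drug for 30 min, then 125 ng/ml streptavidin for 30 min. Supernatant and freeze-thaw lysate were incubated 90 min at 37 °C with 1 mM p-nitrophenyl-N-acetyl-D-glucosamide, citrate pH 4.5.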

CHO = experiment: Cytotoxicity against CHO cells; format: cell-based; conditions: Cricetulus griseus
LAD2 [2] = experiment: Inhibition of human LAD2 cells degranulation preincubated for 30 mins before streptavidin stimulation measured after 30 mins by measuring beta-hexosaminidase activity; format: functional, cell-based; summary of the method: as §1
[3] = molecular target: Tyrosine-protein kinase Fyn (Homo sapiens) (UniProt P06241); experiment: Inhibition of human Fyn at 1 uM
[4] = molecular target: Tyrosine-protein kinase Fgr (Homo sapiens) (UniProt P09769); experiment: Inhibition of human Fgr at 1 uM
[5] = molecular target: Tyrosine-protein kinase ZAP-70 (Homo sapiens) (UniProt P43403); experiment: Inhibition of human ZAP70 at 1 uM
[6] = molecular target: Tyrosine-protein kinase ITK/TSK (Homo sapiens) (UniProt Q08881); experiment: Inhibition of human Itk at 1 uM
[7] = molecular target: 3-phosphoinositide-dependent protein kinase 1 (PDPK1) (Homo sapiens) (UniProt O15530); experiment: Inhibition of human PDK1 at 1 uM
[8] = molecular target: Focal adhesion kinase 1 (Homo sapiens) (UniProt Q05397); experiment: Inhibition of human FAK at 1 uM
[9] = molecular target: Receptor-type tyrosine-protein kinase FLT3 (Homo sapiens) (UniProt P36888); experiment: Inhibition of human Flt3 at 1 uM
[10] = molecular target: Tyrosine-protein kinase receptor UFO (Homo sapiens) (UniProt P30530); experiment: Inhibition of human Axl at 1 uM
[11] = molecular target: Fibroblast growth factor receptor 3 (Homo sapiens) (UniProt P22607); experiment: Inhibition of human FGFR3 at 1 uM
[12] = molecular target: Serine/threonine-protein kinase Chk1 (Homo sapiens) (UniProt O14757); experiment: Inhibition of human CHK1 at 1 uM
[13] = molecular target: Protein-tyrosine kinase 2-beta (Homo sapiens) (UniProt Q14289); experiment: Inhibition of human Pyk2 at 1 uM
[14] = molecular target: Dual specificity mitogen-activated protein kinase kinase 6 (Homo sapiens) (UniProt P52564); experiment: Inhibition of human MKK6 at 1 uM
[15] = molecular target: Mitogen-activated protein kinase kinase kinase 7 (Homo sapiens) (UniProt O43318); experiment: Inhibition of human TAK1 at 1 uM
[16] = molecular target: Serine/threonine-protein kinase pim-1 (Homo sapiens) (UniProt P11309); experiment: Inhibition of human Pim-1 at 1 uM
[17] = molecular target: ALK tyrosine kinase receptor (Homo sapiens) (UniProt Q9UM73); experiment: Inhibition of human Alk at 1 uM
[18] = molecular target: Casein kinase I isoform delta (Homo sapiens) (UniProt P48730); experiment: Inhibition of human CK1delta at 1 uM
[19] = molecular target: Vascular endothelial growth factor receptor 1 (Homo sapiens) (UniProt P17948); experiment: Inhibition of human Flt1 at 1 uM
[20] = molecular target: Rho-associated protein kinase 2 (Homo sapiens) (UniProt O75116); experiment: Inhibition of human ROCK2 at 1 uM
[21] = molecular target: High affinity nerve growth factor receptor (Homo sapiens) (UniProt P04629); experiment: Inhibition of human TrkA at 1 uM
[22] = molecular target: Proto-oncogene tyrosine-protein kinase receptor Ret (Homo sapiens) (UniProt P07949); experiment: Inhibition of human Ret at 1 uM
[23] = molecular target: Tyrosine-protein kinase Lyn (Homo sapiens) (UniProt P07948); experiment: Inhibition of human Lyn at 1 uM
[24] = molecular target: Macrophage colony-stimulating factor 1 receptor (Homo sapiens) (UniProt P07333); experiment: Inhibition of human Fms at 1 uM
[25] = molecular target: Protein kinase C gamma type (Homo sapiens) (UniProt P05129); experiment: Inhibition of human PKCgamma at 1 uM
[26] = molecular target: Ribosomal protein S6 kinase alpha-6 (Homo sapiens) (UniProt Q9UK32); experiment: Inhibition of human Rsk4 at 1 uM
[27] = molecular target: Aurora kinase A (Homo sapiens) (UniProt O14965); experiment: Inhibition of human Aurora-A at 1 uM
[28] = molecular target: Inhibitor of nuclear factor kappa-B kinase subunit beta (Homo sapiens) (UniProt O14920); experiment: Inhibition of human IKKbeta at 1 uM
[29] = molecular target: Calcium/calmodulin-dependent protein kinase type II subunit delta (Homo sapiens) (UniProt Q13557); experiment: Inhibition of human CaMK2delta at 1 uM
[30] = molecular target: Mitogen-activated protein kinase 10 (Homo sapiens) (UniProt P53779); experiment: Inhibition of human JNK3 at 1 uM
[31] = molecular target: Hepatocyte growth factor receptor (Homo sapiens) (UniProt P08581); experiment: Inhibition of human Met at 1 uM
[32] = molecular target: MAP kinase-activated protein kinase 5 (Homo sapiens) (UniProt Q8IW41); experiment: Inhibition of human PRAK at 1 uM
[33] = molecular target: Glycogen synthase kinase-3 beta (Homo sapiens) (UniProt P49841); experiment: Inhibition of human GSK3beta at 1 uM
[34] = molecular target: Proto-oncogene tyrosine-protein kinase Src (Homo sapiens) (UniProt P12931); experiment: Inhibition of human cSRC at 1 uM
[35] = molecular target: Glycogen synthase kinase-3 alpha (Homo sapiens) (UniProt P49840); experiment: Inhibition of human GSK3alpha at 1 uM
[36] = molecular target: Tyrosine-protein kinase BTK (Homo sapiens) (UniProt Q06187); experiment: Inhibition of human BTK at 1 uM
[37] = molecular target: Tyrosine-protein kinase Lck (Homo sapiens) (UniProt P06239); experiment: Inhibition of human Lck at 1 uM
[38] = molecular target: Protein kinase C beta type (Homo sapiens) (UniProt P05771); experiment: Inhibition of human PKCbeta2 at 1 uM
[39] = molecular target: Tyrosine-protein kinase HCK (Homo sapiens) (UniProt P08631); experiment: Inhibition of human Hck at 1 uM
[40] = molecular target: Tyrosine-protein kinase Yes (Homo sapiens) (UniProt P07947); experiment: Inhibition of human Yes at 1 uM
[41] = molecular target: Protein kinase C epsilon type (Homo sapiens) (UniProt Q02156); experiment: Inhibition of human PKCepsilon at 1 uM
[42] = molecular target: Cyclin-dependent kinase 1/cyclin B1 (Homo sapiens) (UniProt P06493+P14635); experiment: Inhibition of human CDK1/cyclinB at 1 uM; format: protein-complex assay

Chain of Glycogen synthase kinase-3 beta (Homo sapiens) (P49841 whole entry, looked up): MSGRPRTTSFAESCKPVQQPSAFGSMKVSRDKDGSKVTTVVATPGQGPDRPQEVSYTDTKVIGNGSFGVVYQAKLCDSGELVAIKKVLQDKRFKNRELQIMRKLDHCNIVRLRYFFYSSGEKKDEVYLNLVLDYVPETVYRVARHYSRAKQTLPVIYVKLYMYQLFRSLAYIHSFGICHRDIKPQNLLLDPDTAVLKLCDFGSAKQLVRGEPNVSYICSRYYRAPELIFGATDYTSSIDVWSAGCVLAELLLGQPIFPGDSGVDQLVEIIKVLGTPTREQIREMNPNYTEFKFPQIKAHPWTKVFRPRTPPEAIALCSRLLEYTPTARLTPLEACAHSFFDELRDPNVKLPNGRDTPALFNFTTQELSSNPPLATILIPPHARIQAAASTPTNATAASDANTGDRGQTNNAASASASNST
Chain of Dual specificity mitogen-activated protein kinase kinase 6 (Homo sapiens) (P52564 whole entry): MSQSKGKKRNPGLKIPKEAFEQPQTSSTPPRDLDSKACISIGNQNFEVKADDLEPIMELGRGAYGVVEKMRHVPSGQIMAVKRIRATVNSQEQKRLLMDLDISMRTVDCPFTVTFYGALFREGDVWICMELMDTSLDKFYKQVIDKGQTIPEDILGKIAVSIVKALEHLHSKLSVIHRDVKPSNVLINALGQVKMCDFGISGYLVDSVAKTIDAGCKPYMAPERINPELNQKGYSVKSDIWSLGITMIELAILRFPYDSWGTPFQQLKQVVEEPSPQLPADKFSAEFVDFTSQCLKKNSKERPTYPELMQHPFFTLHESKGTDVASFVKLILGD
Chain of Tyrosine-protein kinase Lyn (Homo sapiens) (P07948 2-512 limits assumed): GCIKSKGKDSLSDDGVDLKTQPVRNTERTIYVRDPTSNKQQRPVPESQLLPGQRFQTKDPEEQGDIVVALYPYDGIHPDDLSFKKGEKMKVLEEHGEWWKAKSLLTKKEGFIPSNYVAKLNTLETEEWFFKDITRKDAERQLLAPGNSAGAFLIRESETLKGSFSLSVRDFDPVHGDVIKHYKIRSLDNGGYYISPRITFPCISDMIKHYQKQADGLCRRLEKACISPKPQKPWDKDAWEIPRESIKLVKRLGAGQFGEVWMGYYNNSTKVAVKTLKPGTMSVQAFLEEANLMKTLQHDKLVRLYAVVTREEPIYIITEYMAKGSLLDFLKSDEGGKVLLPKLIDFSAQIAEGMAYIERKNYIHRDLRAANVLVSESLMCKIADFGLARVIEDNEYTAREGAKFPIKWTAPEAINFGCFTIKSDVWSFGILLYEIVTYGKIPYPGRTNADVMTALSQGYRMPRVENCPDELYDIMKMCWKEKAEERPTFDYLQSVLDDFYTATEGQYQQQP
Chain of Tyrosine-protein kinase ZAP-70 (Homo sapiens) (P43403 whole entry): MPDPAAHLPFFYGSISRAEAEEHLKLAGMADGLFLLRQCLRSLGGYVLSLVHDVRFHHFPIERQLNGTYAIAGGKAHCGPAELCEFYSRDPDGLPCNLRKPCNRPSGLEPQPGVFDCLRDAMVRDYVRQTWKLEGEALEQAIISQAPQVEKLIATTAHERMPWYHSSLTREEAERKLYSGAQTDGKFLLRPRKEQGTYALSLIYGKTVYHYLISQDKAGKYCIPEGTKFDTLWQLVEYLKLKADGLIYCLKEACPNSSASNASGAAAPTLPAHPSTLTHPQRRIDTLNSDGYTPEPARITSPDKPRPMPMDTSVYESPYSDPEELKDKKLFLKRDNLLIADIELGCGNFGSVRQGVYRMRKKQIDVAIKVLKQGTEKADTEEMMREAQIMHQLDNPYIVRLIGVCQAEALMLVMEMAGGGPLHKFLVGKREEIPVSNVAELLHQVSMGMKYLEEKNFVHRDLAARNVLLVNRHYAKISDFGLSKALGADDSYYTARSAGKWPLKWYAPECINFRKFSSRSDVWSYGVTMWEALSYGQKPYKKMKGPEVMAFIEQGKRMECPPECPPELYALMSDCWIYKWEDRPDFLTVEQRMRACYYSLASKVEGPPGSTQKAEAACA
Chain of Hepatocyte growth factor receptor (Homo sapiens) (P08581 whole entry): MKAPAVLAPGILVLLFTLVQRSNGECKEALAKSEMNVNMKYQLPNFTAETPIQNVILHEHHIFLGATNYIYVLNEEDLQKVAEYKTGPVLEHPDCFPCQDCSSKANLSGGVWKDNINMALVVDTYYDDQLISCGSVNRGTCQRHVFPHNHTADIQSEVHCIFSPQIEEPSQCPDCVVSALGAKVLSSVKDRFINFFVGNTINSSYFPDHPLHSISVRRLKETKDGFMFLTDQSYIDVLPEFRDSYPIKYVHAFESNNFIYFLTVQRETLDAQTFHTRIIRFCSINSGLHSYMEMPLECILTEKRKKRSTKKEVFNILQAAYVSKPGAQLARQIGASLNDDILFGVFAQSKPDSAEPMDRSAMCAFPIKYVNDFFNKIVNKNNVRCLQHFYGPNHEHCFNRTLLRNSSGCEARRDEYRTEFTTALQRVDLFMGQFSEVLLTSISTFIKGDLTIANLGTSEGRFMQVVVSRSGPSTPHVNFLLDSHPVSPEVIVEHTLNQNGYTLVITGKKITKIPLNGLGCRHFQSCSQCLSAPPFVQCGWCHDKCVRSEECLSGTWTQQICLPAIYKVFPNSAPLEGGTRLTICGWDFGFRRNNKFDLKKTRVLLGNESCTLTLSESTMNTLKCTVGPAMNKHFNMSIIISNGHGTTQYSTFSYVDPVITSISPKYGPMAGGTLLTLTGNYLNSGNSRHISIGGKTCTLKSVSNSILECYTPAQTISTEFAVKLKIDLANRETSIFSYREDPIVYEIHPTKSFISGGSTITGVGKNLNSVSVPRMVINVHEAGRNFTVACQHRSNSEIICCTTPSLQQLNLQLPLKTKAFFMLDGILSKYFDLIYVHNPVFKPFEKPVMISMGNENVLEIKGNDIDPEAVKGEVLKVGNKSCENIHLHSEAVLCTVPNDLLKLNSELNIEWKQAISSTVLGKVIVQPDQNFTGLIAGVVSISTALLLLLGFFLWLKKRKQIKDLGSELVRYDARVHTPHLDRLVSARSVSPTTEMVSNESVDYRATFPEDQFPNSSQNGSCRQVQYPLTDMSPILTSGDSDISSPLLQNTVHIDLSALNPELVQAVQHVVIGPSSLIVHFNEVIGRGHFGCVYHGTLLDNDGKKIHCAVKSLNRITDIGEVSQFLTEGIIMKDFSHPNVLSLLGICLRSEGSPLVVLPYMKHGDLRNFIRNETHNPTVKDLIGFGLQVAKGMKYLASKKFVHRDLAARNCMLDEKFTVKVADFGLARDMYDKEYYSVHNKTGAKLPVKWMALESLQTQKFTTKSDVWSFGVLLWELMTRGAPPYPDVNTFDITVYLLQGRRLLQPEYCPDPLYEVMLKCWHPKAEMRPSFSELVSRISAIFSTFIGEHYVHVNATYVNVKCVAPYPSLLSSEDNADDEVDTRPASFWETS
Chain of Rho-associated protein kinase 2 (Homo sapiens) (O75116 whole entry, looked up): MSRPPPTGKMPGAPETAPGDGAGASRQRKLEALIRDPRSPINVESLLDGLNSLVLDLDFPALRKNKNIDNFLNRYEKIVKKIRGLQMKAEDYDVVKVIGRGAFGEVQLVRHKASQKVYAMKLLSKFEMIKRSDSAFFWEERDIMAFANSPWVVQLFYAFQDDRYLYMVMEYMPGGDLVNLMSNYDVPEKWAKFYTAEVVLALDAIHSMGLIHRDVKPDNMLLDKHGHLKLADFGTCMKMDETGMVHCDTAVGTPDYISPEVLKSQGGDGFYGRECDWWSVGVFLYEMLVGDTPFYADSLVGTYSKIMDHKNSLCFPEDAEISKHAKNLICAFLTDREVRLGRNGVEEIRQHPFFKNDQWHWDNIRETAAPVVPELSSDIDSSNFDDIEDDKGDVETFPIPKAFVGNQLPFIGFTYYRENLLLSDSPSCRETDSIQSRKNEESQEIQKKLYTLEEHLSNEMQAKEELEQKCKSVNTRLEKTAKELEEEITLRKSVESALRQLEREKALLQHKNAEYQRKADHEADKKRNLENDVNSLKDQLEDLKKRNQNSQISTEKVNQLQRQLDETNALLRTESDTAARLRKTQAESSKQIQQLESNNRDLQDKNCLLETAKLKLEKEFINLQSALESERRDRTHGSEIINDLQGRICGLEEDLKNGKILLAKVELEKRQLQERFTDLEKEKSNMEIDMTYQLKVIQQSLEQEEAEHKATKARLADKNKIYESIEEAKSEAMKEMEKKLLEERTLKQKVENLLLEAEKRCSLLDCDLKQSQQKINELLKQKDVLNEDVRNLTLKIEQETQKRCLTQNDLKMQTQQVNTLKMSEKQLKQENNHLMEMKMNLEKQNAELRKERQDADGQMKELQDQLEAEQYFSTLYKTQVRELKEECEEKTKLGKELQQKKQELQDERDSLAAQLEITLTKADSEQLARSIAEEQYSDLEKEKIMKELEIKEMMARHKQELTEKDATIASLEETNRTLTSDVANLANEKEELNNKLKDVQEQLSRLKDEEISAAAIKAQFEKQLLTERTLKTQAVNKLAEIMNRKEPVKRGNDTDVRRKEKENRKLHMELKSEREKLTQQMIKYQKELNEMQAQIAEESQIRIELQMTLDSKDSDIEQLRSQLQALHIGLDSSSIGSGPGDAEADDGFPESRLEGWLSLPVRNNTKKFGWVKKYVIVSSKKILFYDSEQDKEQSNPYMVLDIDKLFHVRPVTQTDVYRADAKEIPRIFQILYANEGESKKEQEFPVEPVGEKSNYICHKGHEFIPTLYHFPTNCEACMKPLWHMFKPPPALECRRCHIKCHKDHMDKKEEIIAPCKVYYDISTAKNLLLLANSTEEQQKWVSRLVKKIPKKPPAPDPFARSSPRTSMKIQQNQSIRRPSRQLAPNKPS
Chain of Aurora kinase A (Homo sapiens) (O14965 whole entry): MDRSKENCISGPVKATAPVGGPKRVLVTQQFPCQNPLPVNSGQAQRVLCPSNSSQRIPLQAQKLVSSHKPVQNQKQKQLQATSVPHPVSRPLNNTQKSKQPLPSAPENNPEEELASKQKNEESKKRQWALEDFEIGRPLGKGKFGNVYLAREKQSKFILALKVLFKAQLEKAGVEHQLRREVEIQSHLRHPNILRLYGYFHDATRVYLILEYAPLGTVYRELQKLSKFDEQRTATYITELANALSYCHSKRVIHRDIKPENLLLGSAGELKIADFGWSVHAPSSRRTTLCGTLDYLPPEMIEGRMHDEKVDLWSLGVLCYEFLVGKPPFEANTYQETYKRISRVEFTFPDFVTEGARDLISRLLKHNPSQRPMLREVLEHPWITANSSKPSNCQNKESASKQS

Structure (SMILES): O=C(Nc1cc(Nc2cnccn2)nc(-c2ccnc(N3CCNCC3)c2)c1)C1CCNCC1
inhibition at 1 µM (LAD2 [1]): 14%
IC50 (CHO): > 20000 nM

Structure (SMILES): c1cc(-c2cccc(Nc3cnccn3)n2)cc(N2CCNCC2)c1
IC50 (CHO): > 15000 nM

IC50 (LAD2 [2]): 585 nM
Structure (SMILES): Oc1ccc(CNc2cc(Nc3cnccn3)nc(-c3ccnc(N4CCNCC4)c3)c2)cc1
IC50 (CHO): > 20000 nM

Structure (SMILES): c1cc(Nc2cnccn2)nc(-c2ccnc(N3CCNCC3)c2)c1
IC50 (CHO): > 15000 nM

Structure (SMILES): FC(F)(F)c1ccnc(Nc2cccc(-c3cccc(N4CCNCC4)c3)n2)c1
IC50 (CHO): 1000 nM

IC50 (LAD2 [2]): 122 nM
Structure (SMILES): O=C(Nc1cc(Nc2cnccn2)nc(-c2ccnc(N3CCNCC3)c2)c1)c1cccnc1
IC50 (CHO): > 20000 nM

IC50 (LAD2 [2]): 352 nM
Structure (SMILES): O=C(Cc1cccnc1)Nc1cc(Nc2cnccn2)nc(-c2ccnc(N3CCNCC3)c2)c1
IC50 (CHO): > 20000 nM

IC50 (LAD2 [2]): 188 nM
Structure (SMILES): CNc1cc(Nc2cnccn2)nc(-c2ccnc(N3CCNCC3)c2)c1
IC50 (CHO): > 20000 nM

inhibition [3]: < 50%
inhibition [4]: > 50%
inhibition [5]: < 50%
inhibition [6]: > 50%
inhibition [7]: < 50%
inhibition [8]: < 50%
inhibition [9]: > 50%
inhibition [10]: < 50%
inhibition [11]: < 50%
inhibition [12]: < 50%
inhibition [13]: < 50%
inhibition [14]: < 50%
inhibition [15]: < 50%
inhibition [16]: < 50%
inhibition [17]: < 50%
inhibition [18]: < 50%
inhibition [19]: < 50%
inhibition [20]: < 50%
inhibition [21]: < 50%
inhibition [22]: > 50%
inhibition [23]: > 50%
inhibition [24]: < 50%
inhibition [25]: < 50%
inhibition [26]: < 50%
inhibition [27]: < 50%
inhibition [28]: < 50%
inhibition [29]: < 50%
inhibition [30]: < 50%
inhibition [31]: < 50%
inhibition [32]: < 50%
inhibition [33]: < 50%
inhibition [34]: > 50%
inhibition [35]: > 50%
inhibition [36]: > 50%
inhibition [37]: > 50%
inhibition [38]: < 50%
IC50 (LAD2 [2]): 118 nM
inhibition [39]: > 50%
inhibition [40]: > 50%
inhibition [41]: < 50%
inhibition [42]: < 50%
Structure (SMILES): Nc1cc(Nc2cnccn2)nc(-c2ccnc(N3CCNCC3)c2)c1
IC50 (CHO): > 20000 nM

IC50 (LAD2 [2]): 204 nM
Structure (SMILES): O=C(Nc1cc(Nc2cnccn2)nc(-c2ccnc(N3CCNCC3)c2)c1)c1ccc(C(=O)O)nc1
IC50 (CHO): > 20000 nM

Structure (SMILES): FC(F)(F)c1ccnc(Nc2cccc(-c3ccnc(N4CCNCC4)c3)n2)c1
IC50 (CHO): 1000 nM

IC50 (LAD2 [2]): 140 nM
Structure (SMILES): O=C(O)c1ccc(C(=O)Nc2cc(Nc3cnccn3)nc(-c3ccnc(N4CCNCC4)c3)c2)cc1
IC50 (CHO): > 20000 nM

IC50 (LAD2 [2]): 169 nM
Structure (SMILES): Cc1cc(C(=O)Nc2cc(Nc3cnccn3)nc(-c3ccnc(N4CCNCC4)c3)c2)n(C)n1
IC50 (CHO): > 20000 nM

IC50 (LAD2 [2]): 331 nM
Structure (SMILES): O=C(Nc1cc(Nc2cnccn2)nc(-c2ccnc(N3CCNCC3)c2)c1)c1cncnc1
IC50 (CHO): > 20000 nM

Structure (SMILES): Cc1ccnc(Nc2cccc(-c3ccnc(N4CCNCC4)c3)n2)c1
IC50 (CHO): 1000 nM

IC50 (LAD2 [2]): 362 nM
Structure (SMILES): O=C(Nc1cc(Nc2cnccn2)nc(-c2ccnc(N3CCNCC3)c2)c1)c1ccccc1
IC50 (CHO): > 20000 nM

IC50 (LAD2 [2]): 1000 nM
Structure (SMILES): CC(=O)N1CCC(C(=O)Nc2cc(Nc3cnccn3)nc(-c3ccnc(N4CCNCC4)c3)c2)CC1
IC50 (CHO): > 20000 nM

Source: ChEMBL document CHEMBL2069193 (Bioorg Med Chem Lett, 2012)
